Measured values published in ChEMBL document CHEMBL4351026, “Antifungal activity, mode of action variability, and subcellular distribution of coumarin-based antifungal azoles” (Eur J Med Chem, 2019).
In brackets after ≈: the same amount, converted by molar mass. Activity calls are given as the source filed them. No cut-off for these calls is given here.

Experiments:
Nakaseomyces glabratus [1] = experiment: Antifungal activity against Candida glabrata ATCC 66032 assessed as reduction in fungal cell growth incubated for 24 hrs by MTT based broth double dilution method; assay type: functional; conditions: ATCC 66032, 24 h
Procedure, shortened: (§1)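 Broth double-dilution in Casitone broth. Starter cultures were grown 24 or 48 h at 37 °C, 5% CO₂, diluted 1:100, and added to serial two-fold dilutions at 64 to 0.007 µg/mL. Final inoculum was 5 x 10^4 to 5 x 10^5 CFU/mL; DMSO was 0.0012–1.3%. Plates were incubated at 37 °C, 5% CO₂, then MTT was added for 2 h. MIC followed CLSI M27-A3. Triplicates, two independent experiments.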

Candida albicans [2] = experiment: Antifungal activity against Candida albicans P-87 assessed as reduction in fungal cell growth incubated for 24 hrs by MTT based broth double dilution method; assay type: functional; conditions: P-87, 24 h; procedure, shortened: as §1
Candida dubliniensis = experiment: Antifungal activity against Candida dubliniensis T-99 assessed as reduction in fungal cell growth incubated for 24 hrs by MTT based broth double dilution method; assay type: functional; conditions: T-99, 24 h; procedure, shortened: as §1
Candida parapsilosis [3] = experiment: Antifungal activity against Candida parapsilosis ATCC 22019 assessed as reduction in fungal cell growth incubated for 24 hrs by MTT based broth double dilution method; assay type: functional; conditions: Lodderomyces parapsilosis, ATCC 22019, 24 h; procedure, shortened: as §1
[4] = test system: Meyerozyma guilliermondii; experiment: Antifungal activity against Candida guilliermondii T-47 assessed as reduction in fungal cell growth incubated for 24 hrs by MTT based broth double dilution method; assay type: functional; conditions: T-47, 24 h; procedure, shortened: as §1
Candida parapsilosis [5] = experiment: Antifungal activity against Candida parapsilosis ATCC 90018 assessed as reduction in fungal cell growth incubated for 24 hrs by MTT based broth double dilution method; assay type: functional; conditions: Lodderomyces parapsilosis, ATCC 90018, 24 h; procedure, shortened: as §1
Nakaseomyces glabratus [6] = experiment: Antifungal activity against Candida glabrata 192 assessed as reduction in fungal cell growth incubated for 24 hrs by MTT based broth double dilution method; assay type: functional; conditions: Nakaseomyces glabratus, 192, 24 h; procedure, shortened: as §1
Candida albicans [7] = experiment: Antifungal activity against Candida albicans SN152 assessed as reduction in fungal cell growth incubated for 24 hrs by MTT based broth double dilution method; assay type: functional; conditions: SN152, 24 h; procedure, shortened: as §1
Candida albicans [8] = experiment: Antifungal activity against Candida albicans ATCC 90028 assessed as reduction in fungal cell growth incubated for 24 hrs by MTT based broth double dilution method; assay type: functional; conditions: ATCC 90028, 24 h; procedure, shortened: as §1
Nakaseomyces glabratus [9] = experiment: Antifungal activity against Candida glabrata ATCC 2001 assessed as reduction in fungal cell growth incubated for 24 hrs by MTT based broth double dilution method; assay type: functional; conditions: ATCC 2001, 24 h; procedure, shortened: as §1
Candida albicans [10] = experiment: Antifungal activity against ERG11/ERG3 knocked out Candida albicans SN152 assessed as zone of inhibition at 25 ug […] by disk diffusion method; assay type: functional, organism-based
Candida albicans [11] = experiment: Antifungal activity against Candida albicans ATCC 90028 assessed as reduction in fungal cell growth incubated for 48 hrs by MTT based broth double dilution method; assay type: functional; conditions: ATCC 90028, 48 h; procedure, shortened: as §1
Nakaseomyces glabratus [12] = experiment: Antifungal activity against Candida glabrata ATCC 66032 assessed as reduction in fungal cell growth incubated for 48 hrs by MTT based broth double dilution method; assay type: functional; conditions: ATCC 66032, 48 h; procedure, shortened: as §1
Candida albicans [13] = experiment: Antifungal activity against Candida albicans SN152 assessed as zone inhibition at 25 ug incubated for 24 hrs by disk diffusion method; assay type: functional, organism-based
Procedure, shortened: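 Strains were streaked on YPD agar and grown at 30 °C: 24 h for parental SN152, 48 h for the erg11ΔΔ erg3ΔΔ mutant. Colonies were suspended in PBS and adjusted to OD 0.02 (SN152) or 0.03 (mutant), then spread on Casitone plates. A 6-mm disk loaded with 25 µg compound was placed centrally. Plates were incubated at 30 °C and photographed after 24 h.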

Nakaseomyces glabratus [14] = experiment: Antifungal activity against Candida glabrata 192 assessed as reduction in fungal cell growth incubated for 48 hrs by MTT based broth double dilution method; assay type: functional; conditions: Nakaseomyces glabratus, 192, 48 h; procedure, shortened: as §1
Cytochrome P450 3A4 = Cytochrome P450 3A4 (Homo sapiens, UniProt P08684); experiment: Inhibition of recombinant human CYP3A4 using Luciferin-PPXE as substrate preincubated for 10 mins followed by NADPH addition measured after 15 mins by luminometric method; assay type: ADME
Chain of Cytochrome P450 3A4 (P08684 whole entry): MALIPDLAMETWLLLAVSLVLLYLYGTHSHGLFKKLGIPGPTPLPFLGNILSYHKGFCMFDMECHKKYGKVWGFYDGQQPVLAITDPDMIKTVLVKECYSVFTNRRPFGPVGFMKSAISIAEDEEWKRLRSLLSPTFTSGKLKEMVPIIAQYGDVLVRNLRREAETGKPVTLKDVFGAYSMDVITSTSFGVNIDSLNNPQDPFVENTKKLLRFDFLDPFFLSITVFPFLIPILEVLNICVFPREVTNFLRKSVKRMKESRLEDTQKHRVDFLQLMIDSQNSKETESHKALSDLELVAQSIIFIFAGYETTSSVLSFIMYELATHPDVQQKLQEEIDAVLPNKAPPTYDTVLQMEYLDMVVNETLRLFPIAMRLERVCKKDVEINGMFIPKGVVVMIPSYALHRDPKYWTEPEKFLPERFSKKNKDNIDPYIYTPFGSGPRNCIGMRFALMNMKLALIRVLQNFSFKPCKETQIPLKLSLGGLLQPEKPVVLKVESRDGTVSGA
Procedure, shortened: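 P450-Glo luminescent assay, Luciferin-PPXE substrate. Compound was mixed with membranes containing recombinant human CYP3A4; controls were vehicle with membranes lacking CYP3A4. After 10 min preincubation at 37 °C, NADPH regeneration reagent was added and the mixture kept 15 min at 37 °C. Luciferin detection reagent stopped the reaction; after 20 min at room temperature, luminescence was read. Duplicates.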

Candida albicans [15] = experiment: Antifungal activity against Candida albicans SN152 assessed as reduction in fungal cell growth incubated for 48 hrs by MTT based broth double dilution method; assay type: functional; conditions: SN152, 48 h; procedure, shortened: as §1
[16] = Cytotoxicity against human HEK293T cells assessed as reduction in cell viability at 5 to 50 uM incubated for 24 hrs by XTT assay relative to control; assay type: cell-based, HEK-293T; conditions: HEK293T cells, read-out: INH
Procedure, shortened: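 HEK-293T cells were grown in DMEM with 10% FBS, 1% NEAA, 1% pyruvate and pen-strep-nystatin at 37 °C and 5% CO2. 7000 cells/well were seeded on poly-D-lysine-coated wells. After 24 h the medium was renewed and compounds were added at 5–50 µM from 1 mM stocks in 10% DMSO/0.3% Tween/PBS. After 24 h, XTT was added for 2 h at 37 °C, with absorbance read at 475 nm (reference 660 nm).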

HEK-293T = experiment: Cytotoxicity against human HEK293T cells assessed as reduction in cell viability at 5 to 50 uM incubated for 24 hrs by XTT assay; assay type: cell-based
Procedure, shortened: (§2)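 HEK-293T were grown in DMEM with 10% FBS; HepG2 in RPMI with 15% FBS; both at 37 °C, 5% CO₂. Cells (4000 HepG2 or 7000 HEK-293T per well) were seeded on poly-D-lysine wells. After 24 h the medium was renewed and compounds added at 5–50 µM from 1 mM stocks in 10% DMSO/0.3% Tween/PBS. After 24 h more, XTT was added for 2 h at 37 °C; absorbance was read at 475 nm against 660 nm reference.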

HepG2 = experiment: Cytotoxicity against human HepG2 cells assessed as reduction in cell viability at 5 to 50 uM incubated for 24 hrs by XTT assay; assay type: cell-based; conditions: hepg2, 24 h; procedure, shortened: as §2
[17] = Cytotoxicity against human HepG2 cells assessed as reduction in cell viability at 5 to 50 uM incubated for 24 hrs by XTT assay relative to control; assay type: cell-based; conditions: read-out: INH
Procedure, shortened: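 HepG2 cells were maintained in RPMI with 15% FBS, 1% NEAA, 1% pyruvate and pen-strep-nystatin at 37 °C and 5% CO2. 4000 cells/well were plated on poly-D-lysine coating and given fresh medium after 24 h. Compounds were dosed at 5–50 µM from 1 mM stocks in 10% DMSO/0.3% Tween/PBS and incubated 24 h. Viability was read by XTT (2 h, 37 °C) at 475 nm against 660 nm.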

| SMILES | MIC (Nakaseomyces glabratus [1]) [µg/mL] | MIC (Candida albicans [2]) [µg/mL] | MIC (Candida dubliniensis) [µg/mL] | MIC (Candida parapsilosis [3]) [µg/mL] | MIC [4] [µg/mL] | MIC (Candida parapsilosis [5]) [µg/mL] | MIC (Nakaseomyces glabratus [6]) [µg/mL] | MIC (Candida albicans [7]) [µg/mL] | MIC (Candida albicans [8]) [µg/mL] | MIC (Nakaseomyces glabratus [9]) [µg/mL] | inhibition zone (IZ) (Candida albicans [10]) | MIC (Candida albicans [11]) [µg/mL] | MIC (Nakaseomyces glabratus [12]) [µg/mL] | inhibition zone (IZ) (Candida albicans [13]) | MIC (Nakaseomyces glabratus [14]) [µg/mL] | IC50 (Cytochrome P450 3A4) [nM] | MIC (Candida albicans [15]) [µg/mL] | further results |
| --- | --- | --- | --- | --- | --- | --- | --- | --- | --- | --- | --- | --- | --- | --- | --- | --- | --- | --- |
| O=C(NCC(O)(Cn1cncn1)c1ccc(F)cc1F)c1cc2ccc(Cl)cc2[nH]c1=O (racemic) | 64 (≈ 139 µM) | 1 (≈ 2.17 µM) | 8 (≈ 17.4 µM) | 8 (≈ 17.4 µM) | 8 (≈ 17.4 µM) | 1 (≈ 2.17 µM) | 16 (≈ 34.8 µM) | 0.5 (≈ 1.09 µM) | 1 (≈ 2.17 µM) | > 64 | – | – | – | – | – | – | – | – |
| O=C(NCC(O)(Cn1cncn1)c1ccc(F)cc1F)c1cc2ccc(O)cc2oc1=O (racemic) | > 64 | 64 (≈ 145 µM) | > 64 | > 64 | > 64 | > 64 | > 64 | > 64 | 64 (≈ 145 µM) | 64 (≈ 145 µM) | – | – | – | – | – | – | – | – |
| CCC(CC)Oc1ccc2cc(C(=O)NCC(O)(Cn3ccnc3)c3ccc(F)cc3F)c(=O)oc2c1 (racemic) | 2 (≈ 3.91 µM) | 0.015 (≈ 0.0293 µM) | 0.25 (≈ 0.489 µM) | 0.25 (≈ 0.489 µM) | 0.125 (≈ 0.244 µM) | 0.125 (≈ 0.244 µM) | 1 (≈ 1.95 µM) | 0.03 (≈ 0.0586 µM) | 0.03 (≈ 0.0586 µM) | 4 (≈ 7.82 µM) | Active | 0.06 (≈ 0.117 µM) | 4 (≈ 7.82 µM) | Active | 2 (≈ 3.91 µM) | 332 | 0.06 (≈ 0.117 µM) | – |
| O=C(NCC(O)(Cn1cncn1)c1ccc(F)cc1F)c1cc2ccccc2[nH]c1=O (racemic) | > 64 | 1 (≈ 2.35 µM) | 8 (≈ 18.8 µM) | 8 (≈ 18.8 µM) | 8 (≈ 18.8 µM) | 2 (≈ 4.7 µM) | 16 (≈ 37.6 µM) | 0.5 (≈ 1.18 µM) | 2 (≈ 4.7 µM) | 64 (≈ 150 µM) | – | – | – | – | – | – | – | – |
| CCC(CC)Oc1ccc2cc(C(=O)NCC(O)(Cn3cncn3)c3ccc(F)cc3F)c(=O)oc2c1 (racemic) | > 64 | 0.125 (≈ 0.244 µM) | 2 (≈ 3.9 µM) | 2 (≈ 3.9 µM) | 2 (≈ 3.9 µM) | 0.5 (≈ 0.976 µM) | 4 (≈ 7.8 µM) | 0.25 (≈ 0.488 µM) | 0.125 (≈ 0.244 µM) | 32 (≈ 62.4 µM) | – | 0.5 (≈ 0.976 µM) | > 64 | – | 8 (≈ 15.6 µM) | ≥ 2500 | 0.5 (≈ 0.976 µM) | – |
| OC(Cn1cncn1)(Cn1cncn1)c1ccc(F)cc1F [FLUCONAZOLE] | 64 (≈ 209 µM) | 0.25 (≈ 0.816 µM) | 4 (≈ 13.1 µM) | 2 (≈ 6.53 µM) | 4 (≈ 13.1 µM) | 1 (≈ 3.27 µM) | 8 (≈ 26.1 µM) | 0.25 (≈ 0.816 µM) | 0.5 (≈ 1.63 µM) | 64 (≈ 209 µM) | inactive | 0.5 (≈ 1.63 µM) | > 64 | Active | 8 (≈ 26.1 µM) | – | 1 (≈ 3.27 µM) | cytotoxicity at 24 h, up to 50 µM [16]: < 40%; Activity (HEK-293T): Non-Toxic; Activity (HepG2): Non-Toxic; cytotoxicity at 24 h, up to 50 µM [17]: < 40% |
